Assay results pooled from the literature.
Each line is one published result; the experiments were not run side by side.
Target: Serine/threonine-protein kinase MRCK alpha (CDC42BPA, Homo sapiens, UniProt Q5VT25)

Compound | assay | conditions | remaining binding [%]
Cc1cnc(Nc2ccc(C(=O)N3CCC(N4CCCC4)CC3)cc2)nc1-c1cc2ccccc2s1 | binding, competition with immobilised ligand | 1 µM | 10
O=C(NCC1CCOCC1)c1n[nH]cc1NC(=O)c1c(F)cccc1F | binding, competition with immobilised ligand | 1 µM | 100
c1cnn2ncc(-c3ccnc(N4CCC45COC5)n3)c2c1 | binding | 1 µM | 100
O=C(c1ccc(Nc2ncc(Cl)c(-c3ccc(Cl)s3)n2)cc1)N1CCC(N2CCCC2)CC1 | binding, competition with immobilised ligand | 1 µM | 53
FC(F)(F)Oc1cccc(-c2cnc3ccc(-c4ccncc4)nn23)c1 | cell-free assay, competition with immobilised ligand | 5 µM | 69
Cc1cnn2ncc(-c3ccnc(N(C)C)n3)c2c1 | binding | 1 µM | 87
COc1cnc(Nc2cccc(S(N)(=O)=O)c2)nc1N1CCN(c2ccccc2)CC1 | binding, competition with immobilised ligand | 1 µM | 97
CN(C)c1ncc(F)c(-c2cnn3ncccc23)n1 | binding | 1 µM | 100
O=C1CCc2cc(Nc3cc(OC4CCOCC4)c([N+](=O)[O-])cc3Cl)ccc2N1 | cell-free assay, competition with immobilised ligand | 1 µM | 91
CCN1CCN(Cc2ccc(C(=O)Nc3ccc(C)c(Oc4ccc5c(c4)CC(=O)N5)c3)cc2C(F)(F)F)CC1 | binding, competition with immobilised ligand | 1 µM | 100
F[C@@H]1CCN(c2nccc(-c3cnn4ncccc34)n2)C1 | binding | 1 µM | 100
O=C(c1ccc(Nc2ncc(Cl)c(-c3cc4ccccc4s3)n2)cc1)N1CCC(N2CCCC2)CC1 | binding, competition with immobilised ligand | 1 µM | 14
COc1cc(-c2cn(C3CCc4c(F)cccc4N(CC(F)(F)F)C3=O)nn2)ccc1-n1cnc(C)c1 (stereo not shown) | cell-free assay, competition with immobilised ligand | 1 µM | 100
N[C@@H]1CCN(c2nccc(-c3cnn4ncccc34)n2)C1 | binding | 1 µM | 100
O=C(Nc1cccnn1)N1CCC(=Cc2cccc(Oc3ccc(C(F)(F)F)cn3)c2)CC1 | cell-free assay, competition with immobilised ligand | 1 µM | 95
C[C@@H](c1ccc(-n2cnc3c(N)ncnc32)cc1)N1CCc2nn(C)c(Cc3ccccc3)c2C1=O | binding, competition with immobilised ligand | 0.1 µM | 91
CS(=O)(=O)N1CCCC(NC(=O)[C@H](CCC2CCCCC2)NC(=O)c2ccc(CNc3ncnc4c3nnn4-c3ccccc3)cc2)C1 (stereo partly shown) | cell-free assay, competition with immobilised ligand | 0.1 µM | 100
C=CC(=O)N1CCC(C(=O)NCC(=O)N2CCN(c3nc(-c4cnc(N)nc4C(F)F)nc(N4CCOCC4)n3)CC2)CC1 | binding, competition with immobilised ligand | 1 µM | 100
COc1ccnn2ncc(-c3ccnc(N(C)C)n3)c12 | binding | 1 µM | 100
CCC(=N\O)/C(C)=C/c1ccc(F)cc1 | cell-free assay, competition with immobilised ligand | 1 µM | 100
CC1CCCN1c1nccc(-c2cnn3ncccc23)n1 (stereo not shown) | binding | 1 µM | 100
CN(C)CC#Cc1ccc(OCCCc2sc(N3CCc4cccc(C(=O)Nc5nc6ccccc6s5)c4C3)nc2C(=O)O)c(F)c1 | cell-free assay, competition with immobilised ligand | 1 µM | 97
